In paper PMC3304490 (Biochemical Journal, 2012):
Several values for one entry are separate records, joined by “and”; a condition that tells them apart may be missing. Equal entries are not always repeated. Where two headings read alike, the source gives them in different places.

Assays:
[1] = molecular target: CR8 (DxDxD) domain of LRP (Homo sapiens, UniProt Q07954); assay: Tryptophan fluorescence titration of amino acid ligands with CR8 domain; format: binding; settings: for fold weaker Kd than lysine methyl ester: pH 5.5, I=0.02; for ΔG^u: unitary free energy; for slope of Debye–Hückel plot (−zA×zB): ionic-strength-dependence of binding
[2] = molecular target: CR5 (DxDDD) domain of LRP (Homo sapiens, UniProt Q07954); assay: Tryptophan fluorescence titration of amino acid ligands with CR5 domain; format: binding; settings: for ΔG^u: unitary free energy
Method in brief: (§1)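 Each CR domain (1–3 μM) was titrated at 298 K in buffer with 1 mM Ca2+ and 0.1% PEG 8000: 20 mM Mes at pH 5.5 or 20 mM Tris/HCl at pH 7.4, with NaCl set to the target ionic strength. Tryptophan emission (λex 280 nm) was read at the wavelength of maximal change and averaged over 120 s, with blank and dilution correction. Kd came from a non-linear single-site fit, using the protonated ligand fraction.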

[3] = system: cluster II CR domains of LRP; assay: Fluorescence titrations, summary statements across several CR domains; format: binding
Method in brief: as §1

[4] = molecular target: D1085A (DxxxD) CR8 variant (Homo sapiens, UniProt Q07954, D1085A); assay: Tryptophan fluorescence titration of amino acid ligands with CR8 variant D1085A; format: binding; settings: for Kd: I=0.02, pH 5.5, 298 K; for ΔG^u: unitary free energy
Method in brief: as §1

[5] = molecular target: CR3 (DxDxD) domain of LRP (Homo sapiens, UniProt Q07954); assay: Tryptophan fluorescence titration of amino acid ligands with CR3 domain; format: binding; settings: for ΔG^u: unitary free energy
Method in brief: as §1

[6] = pKa values used for correction of ligand concentration; format: physicochemical; settings: pH 5.5
[7] = cited from earlier work
[8] = physiological ionic strength, binding favoured at pH 7.4
[9] = CR3, CR5 and CR8, I=0.02, both pH values
[10] = irrespective of ionic strength or pH, results not shown
[11] = Table 3, pH 7.4, ionic strength not given

CR5 (DxDDD) domain of LRP, sequence (Q07954 934-973 limits assumed): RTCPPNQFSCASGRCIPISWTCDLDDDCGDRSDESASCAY
D1085A (DxxxD) CR8 variant, sequence (Q07954 1060-1099 D1085A limits assumed): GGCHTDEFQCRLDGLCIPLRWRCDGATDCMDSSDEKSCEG
CR3 (DxDxD) domain of LRP, sequence (Q07954 852-892 limits assumed): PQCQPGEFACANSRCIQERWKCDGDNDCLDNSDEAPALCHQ
CR8 (DxDxD) domain of LRP, sequence (Q07954 1060-1099 limits assumed): as the sequence (Q07954 1060-1099 D1085A limits assumed) above, with A26D counted along it

## COC(=O)[C@H](C)N [Alanine methyl ester]
[1]
  Kd: 4900 ± 250 µM
  fold weaker Kd than lysine methyl ester: 28 fold
[1]; Table 3, pH 5.5
  ΔG°: -3.15 kcal/mol
[2]
  Kd: 4100 ± 240 µM
[2]; Table 3, pH 5.5
  ΔG°: -3.25 kcal/mol
[2]; pH 5.5
  fold weaker Kd than lysine methyl ester: 23 fold
[3]; CR5 and CR8
  ΔΔG° compared with lysine methyl ester: 1.86 to 1.98 kcal/mol

## COC(=O)[C@@H](N)CCCN=C(N)N [Arginine methyl ester]
[1]; I=0.02, pH 5.5
  ΔG°: -5.02 kcal/mol
  ΔG^u: -7.39 kcal/mol
[1]; I=0.02, pH 5.5, 298 K
  Kd: 210 ± 10 µM
[1]; I=0.02, pH 7.4
  ΔG°: -4.68 kcal/mol
  ΔG^u: -7.05 kcal/mol
[1]; I=0.17, pH 5.5
  ΔG°: -4.23 kcal/mol
  ΔG^u: -6.6 kcal/mol
[1]; I=0.17, pH 5.5, 298 K
  Kd: 780 ± 10 µM
[1]; I=0.17, pH 7.4
  ΔG°: -4.42 kcal/mol
  ΔG^u: -6.79 kcal/mol
[2]; I=0.02, pH 5.5
  ΔG°: -4.83 kcal/mol
  ΔG^u: -7.19 kcal/mol
[2]; I=0.02, pH 5.5, 298 K
  Kd: 290 ± 10 µM
[2]; I=0.02, pH 7.4
  ΔG°: -4.42 kcal/mol
  ΔG^u: -6.76 kcal/mol
[2]; I=0.17, pH 5.5
  ΔG°: -4.18 kcal/mol
  ΔG^u: -6.55 kcal/mol
[2]; I=0.17, pH 5.5, 298 K
  Kd: 840 ± 50 µM
[2]; I=0.17, pH 7.4
  ΔG°: -4.25 kcal/mol
  ΔG^u: -6.62 kcal/mol
[2]; [8]
  difference in ΔG° between pH 5.5 and 7.4: 0.3 kJ/mol
[4]; I=0.02, pH 5.5
  ΔG°: -3.49 kcal/mol
  ΔG^u: -5.86 kcal/mol
[4]
  Kd: 2800 ± 110 µM
[4]; I=0.02, pH 7.4
  ΔG°: -3.13 kcal/mol
  ΔG^u: -5.5 kcal/mol
[5]; I=0.02, pH 5.5
  ΔG°: -4.33 kcal/mol
  ΔG^u: -6.69 kcal/mol
[5]; I=0.02, pH 5.5, 298 K
  Kd: 680 ± 70 µM
[5]; I=0.02, pH 7.4
  ΔG°: -4.25 kcal/mol
  ΔG^u: -6.62 kcal/mol
[5]; I=0.17, pH 5.5
  ΔG°: -3.66 kcal/mol
  ΔG^u: -6.02 kcal/mol
[5]; I=0.17, pH 5.5, 298 K
  Kd: 2090 ± 160 µM
[5]; I=0.17, pH 7.4
  ΔG°: -4.23 kcal/mol
  ΔG^u: -6.6 kcal/mol

## COC(=O)[C@@H](N)Cc1c[nH]cn1 [Histidine methyl ester]
[6]
  fraction of the imidazole protonated: ~ 40%
[1]; Table 3, pH 5.5
  ΔG°: -4.83 kcal/mol
[7]; side chain (imidazole)
  pKa: 5.33
[2]; Table 3, pH 5.5
  ΔG°: -4.76 kcal/mol
[4]; Table 3, pH 5.5
  ΔG°: -3.18 kcal/mol
[5]; Table 3, pH 5.5
  ΔG°: -3.99 kcal/mol
[3]; four domains, pH 5.5 and low ionic strength
  ΔΔG° compared with lysine methyl ester: 0.14 to 0.48 kcal/mol

## COC(=O)[C@@H](N)CCCCN [Lysine methyl ester]
[1]; 298 K, pH 7.4, I=0.17, from interpolated Kd
  ΔG°: -4.66 kcal/mol
[1]; I=0.02, pH 5.5
  ΔG°: -5.14 kcal/mol
  ΔG^u: -7.5 kcal/mol
[1]; I=0.02, pH 5.5, 298 K
  Kd: 170 ± 10 µM
[1]; I=0.02, pH 7.4
  ΔG°: -5.11 kcal/mol
  ΔG^u: -7.46 kcal/mol
[1]; I=0.17, pH 5.5
  ΔG°: -4.42 kcal/mol
  ΔG^u: -6.79 kcal/mol
[1]; I=0.17, pH 5.5, 298 K
  Kd: 570 ± 20 µM
[1]; I=0.17, pH 7.4
  ΔG°: -4.71 kcal/mol
  ΔG^u: -7.07 kcal/mol
[1]; at saturation (Figure 2)
  blue shift of CR8 tryptophan fluorescence: approximately 7 nm
[1]; pH 5.5
  slope of Debye–Hückel plot (−zA×zB): 2.2
[1]; pH 7.4, I=0.17, 294 K (Figure 2)
  maximum quench of CR8 fluorescence at saturation: 66%
[1]; pH 7.4, I=0.17, van't Hoff analysis
  ΔS°: 29 J·K^−1·mol^−1
[1]; pH 7.4
  slope of Debye–Hückel plot (−zA×zB): 1.5 and 1.53
[1]; physiological conditions of 310 K and I=0.17, pH 7.4
  ΔG: -4.57 kcal/mol
[1]; read-out: interpolated Kd, 298 K, pH 7.4, I=0.17, from van't Hoff plot
  Kd: 380 µM
[1]; van't Hoff plot 279–310 K, pH 7.4, I=0.17
  ΔH°: -2.56 kcal/mol
[7]; α-amino group
  pKa: 7.2
[2]; I=0.02, pH 5.5
  ΔG°: -5.11 kcal/mol
  ΔG^u: -7.46 kcal/mol
[2]; I=0.02, pH 5.5, 298 K
  Kd: 180 ± 10 µM
[2]; I=0.02, pH 7.4
  ΔG°: -4.85 kcal/mol
  ΔG^u: -7.22 kcal/mol
[2]; I=0.17, pH 5.5
  ΔG°: -4.4 kcal/mol
  ΔG^u: -6.76 kcal/mol
[2]; I=0.17, pH 5.5, 298 K
  Kd: 600 ± 40 µM
[2]; I=0.17, pH 7.4
  ΔG°: -4.64 kcal/mol
  ΔG^u: -7 kcal/mol
[4]
  Kd of D1085A, fold higher than for N^α-acetyl-lysine methyl ester: ~ 3 fold
  Kd: 3700 ± 130 µM
[4]; I=0.02, pH 5.5
  ΔG°: -3.32 kcal/mol
  ΔG^u: -5.69 kcal/mol
[4]; I=0.02, pH 7.4
  ΔG°: -3.27 kcal/mol
  ΔG^u: -5.64 kcal/mol
[4]; pH 5.5 and I=0.02
  fold decrease of Kd compared with N^α-acetyl-lysine methyl ester: less than 4 fold
[5]; I=0.02, pH 5.5
  ΔG°: -4.47 kcal/mol
  ΔG^u: -6.84 kcal/mol
[5]; I=0.02, pH 5.5, 298 K
  Kd: 530 ± 50 µM
[5]; I=0.02, pH 7.4
  ΔG°: -4.97 kcal/mol
  ΔG^u: -7.34 kcal/mol
[5]; I=0.17, pH 5.5
  ΔG°: -3.99 kcal/mol
  ΔG^u: -6.36 kcal/mol
[5]; I=0.17, pH 5.5, 298 K
  Kd: 1190 ± 110 µM
[5]; I=0.17, pH 7.4
  ΔG°: -4.68 kcal/mol
  ΔG^u: -7.05 kcal/mol
[5]; [8]
  difference in ΔG° between pH 5.5 and 7.4: 2.9 kJ/mol
[3]; [9]
  fold reduction in Kd compared with N^α-acetyl-lysine methyl ester: 5–18 fold
  increase in ΔG° compared with N^α-acetyl-lysine methyl ester: 1.03 to 1.72 kcal/mol

## COC(=O)[C@H](CCCCN)NC(C)=O [N^α-acetyl-lysine methyl ester]
[1]; I=0.02, pH 5.5
  ΔG°: -3.42 kcal/mol
[1]; I=0.02, pH 5.5, 298 K
  Kd: 3100 ± 440 µM
[1]; I=0.02, pH 7.4
  ΔG°: -3.75 kcal/mol
[1]; I=0.17, pH 5.5
  ΔG°: -3.51 kcal/mol
[1]; I=0.17, pH 5.5, 298 K
  Kd: 2600 ± 280 µM
[1]; I=0.17, pH 7.4
  ΔG°: -3.42 kcal/mol
[2]; I=0.02, pH 5.5
  ΔG°: -3.75 kcal/mol
[2]; I=0.02, pH 5.5, 298 K
  Kd: 1800 ± 160 µM
[2]; I=0.02, pH 7.4
  ΔG°: -3.8 kcal/mol
[2]; I=0.17, pH 5.5
  ΔG°: -3.59 kcal/mol
[2]; I=0.17, pH 5.5, 298 K
  Kd: 2300 ± 490 µM
[2]; I=0.17, pH 7.4
  ΔG°: -3.54 kcal/mol
[4]; I=0.02, pH 5.5
  ΔG°: -2.58 kcal/mol
[4]
  Kd: 12800 ± 2000 µM
[4]; I=0.02, pH 7.4
  ΔG°: -2.58 kcal/mol
[4]; compared with domains with central aspartate
  loss of binding energy for D1085A: 0.837 to 1.22 kcal/mol
[5]; I=0.02, pH 5.5
  ΔG°: -3.47 kcal/mol
[5]; I=0.02, pH 5.5, 298 K
  Kd: 2900 ± 120 µM
[5]; I=0.02, pH 7.4
  ΔG°: -3.7 kcal/mol
[5]; I=0.17, pH 5.5
  ΔG°: -3.47 kcal/mol
[5]; I=0.17, pH 5.5, 298 K
  Kd: 2900 ± 280 µM
[5]; I=0.17, pH 7.4
  ΔG°: -3.56 kcal/mol
[3]; CR3, CR5 and CR8, two ionic strengths, pH 5.5 and 7.4
  range of ΔG° values: -3.8 to -3.42 kcal/mol

## CCOC(=O)[C@@H](N)CCCCN [lysine ethyl ester]
[1]; [10]
  binding affinity compared with lysine methyl ester: negligible difference
[2]; [10]
  binding affinity compared with lysine methyl ester: negligible difference
[5]; [10]
  binding affinity compared with lysine methyl ester: negligible difference

## NCCCC[C@H](N)C(=O)O [unmodified lysine, lysine]
[1]
  Kd: 1050 µM
  fold weaker Kd than lysine methyl ester: 6 fold

## Aspartate methyl ester
[1]; Table 3, pH 5.5
  ΔG°: -1.51 kcal/mol
[1]; Table 3, pH 7.4
  ΔG°: -1.27 kcal/mol
[2]; Table 3, pH 5.5
  ΔG°: -1.67 kcal/mol
[2]; Table 3, pH 7.4
  ΔG°: -1.63 kcal/mol
[2]; [11]
  Kd: 63000 ± 5000 µM
[4]
  fold weaker Kd of D1085A variant than of CR8: ~ 3 fold
[4]; Table 3, pH 5.5
  ΔG°: -0.86 kcal/mol
[4]; Table 3, pH 7.4
  ΔG°: -0.789 kcal/mol
[5]; Table 3, pH 5.5
  ΔG°: -1.48 kcal/mol
[5]; Table 3, pH 7.4
  ΔG°: -1.6 kcal/mol
[5]; [11]
  Kd: 66000 ± 11000 µM
[3]; Table 3 domains
  fold weaker Kd than lysine methyl ester: 65–450 fold
  ΔΔG° compared with lysine methyl ester: 2.46 to 3.63 kcal/mol
[3]; titrations repeated with EDTA to remove Ca^2+, results not shown
  perturbation of CR domain tryptophan fluorescence in presence of EDTA: no perturbation
